# The source made the active and inactive calls. No cut-off for these calls is given here.
# What was measured:
# [1] = system: Nucleic Acid; experiment: Binding affinity to DNA assessed as thermal transition of DNA relative to control; assay type: nucleic-acid assay
# [2] = system: RAW264.7; experiment: Cytotoxicity against mouse RAW264.7 cells at 5 uM; assay type: cell-based; conditions: raw264.7, 5 µM
# [3] = Cytotoxicity against mouse RAW264.7 cells; assay type: cell-based; conditions: read-out: LD50 (the source's name)
# [4] = system: Mus musculus; experiment: Antiinflammatory activity in mouse assessed as inhibition of TPA-induced mouse ear edema at 500 ug/ear administered 30 mins before TPA challenge measured after 7 hrs relative to untreated control; assay type: functional, organism-based
# Outline: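 Compound (500 µg) applied to one mouse ear; 30 min later TPA (0.5 µg) applied to both ears. Edema scored after 7 h and expressed as percentage of edema. Mean ± SE, n = 6.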
# [5] = molecular target: T1, DNA polymerase lambda (Homo sapiens) (UniProt Q9UGP5); experiment: Inhibition of recombinant His-tagged human DNA polymerase lambda using poly(dA)/oligo(dT)18 (A/T = 2/1) and dTTP as the DNA template-primer and nucleotide substrate at 10 uM after 60 mins
# T1 sequence (whole entry): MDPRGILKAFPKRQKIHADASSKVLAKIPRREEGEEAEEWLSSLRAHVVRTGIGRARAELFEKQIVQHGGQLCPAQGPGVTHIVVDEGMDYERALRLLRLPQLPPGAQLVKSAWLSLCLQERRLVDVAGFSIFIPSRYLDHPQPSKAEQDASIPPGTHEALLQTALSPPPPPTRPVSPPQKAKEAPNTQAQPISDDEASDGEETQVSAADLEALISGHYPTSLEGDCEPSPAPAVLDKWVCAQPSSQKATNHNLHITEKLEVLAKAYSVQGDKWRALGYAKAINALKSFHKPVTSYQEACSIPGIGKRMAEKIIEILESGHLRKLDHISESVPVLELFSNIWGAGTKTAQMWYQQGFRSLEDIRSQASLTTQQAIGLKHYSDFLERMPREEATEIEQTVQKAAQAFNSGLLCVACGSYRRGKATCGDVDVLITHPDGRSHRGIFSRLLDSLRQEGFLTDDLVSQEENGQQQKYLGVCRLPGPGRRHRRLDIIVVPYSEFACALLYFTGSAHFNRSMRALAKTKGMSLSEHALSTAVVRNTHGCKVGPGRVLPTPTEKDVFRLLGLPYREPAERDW
# Outline: (§1)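 Compound in DMSO, sonicated 30 s. Premixed 0 °C, 10 min with enzyme (0.05 units) in 50 mM Tris-HCl pH 7.5, 1 mM DTT, 50% glycerol, 0.1 mM EDTA, then added to standard reaction mixture. Template-primers: poly(dA)/oligo(dT)18 (2/1) for pols, oligo(dT)18 for TdT, poly(rA)/oligo(dT)18 for HIV-1 RT, with [3H]dTTP. 60 min at 37 °C (Taq 74 °C). Activity relative to no-inhibitor control; mean ± SE of three experiments.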
# [6] = species on record: Bos taurus; experiment: Inhibition of calf DNA polymerase alpha using poly(dA)/oligo(dT)18 (A/T = 2/1) and dTTP as the DNA template-primer and nucleotide substrate at 10 uM after 60 mins; outline: as §1
# [7] = species on record: Homo sapiens; experiment: Inhibition of histidine-tagged human DNA polymerase gamma using poly(dA)/oligo(dT)18 (A/T = 2/1) and dTTP as the DNA template-primer and nucleotide substrate at 10 uM after 60 mins; outline: as §1
# [8] = molecular target: T2, DNA polymerase kappa (Homo sapiens) (UniProt Q9UBT6); experiment: Inhibition of C-terminal His6-tagged human DNA polymerase kappa (amino acids 1 to 560) using poly(dA)/oligo(dT)18 (A/T = 2/1) and dTTP as the DNA template-primer and nucleotide substrate at 10 uM after 60 mins
# T2 sequence (whole entry): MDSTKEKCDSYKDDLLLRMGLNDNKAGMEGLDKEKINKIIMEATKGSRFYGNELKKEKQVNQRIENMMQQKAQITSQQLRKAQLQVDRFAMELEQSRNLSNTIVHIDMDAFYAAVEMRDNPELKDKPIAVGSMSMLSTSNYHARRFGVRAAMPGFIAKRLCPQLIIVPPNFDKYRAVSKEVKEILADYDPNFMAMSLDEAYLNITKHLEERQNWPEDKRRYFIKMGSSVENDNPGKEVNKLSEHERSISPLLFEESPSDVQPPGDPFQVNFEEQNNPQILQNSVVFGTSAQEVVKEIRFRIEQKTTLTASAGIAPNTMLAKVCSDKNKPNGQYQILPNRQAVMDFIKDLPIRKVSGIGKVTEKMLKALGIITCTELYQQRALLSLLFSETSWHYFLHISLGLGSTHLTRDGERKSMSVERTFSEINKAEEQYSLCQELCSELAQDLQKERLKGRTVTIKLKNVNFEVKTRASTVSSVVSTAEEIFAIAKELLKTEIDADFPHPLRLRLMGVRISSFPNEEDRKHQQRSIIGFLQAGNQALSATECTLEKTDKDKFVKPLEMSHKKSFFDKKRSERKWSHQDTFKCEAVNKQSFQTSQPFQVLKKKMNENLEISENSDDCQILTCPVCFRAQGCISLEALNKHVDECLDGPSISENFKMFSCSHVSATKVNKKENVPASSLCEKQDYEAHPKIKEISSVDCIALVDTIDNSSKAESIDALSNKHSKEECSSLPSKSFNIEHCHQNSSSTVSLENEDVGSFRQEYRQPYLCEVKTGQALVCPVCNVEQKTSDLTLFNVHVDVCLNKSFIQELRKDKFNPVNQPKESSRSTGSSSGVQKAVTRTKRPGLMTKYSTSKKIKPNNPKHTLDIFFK
# [9] = species on record: Bos taurus; experiment: Inhibition of calf DNA polymerase alpha using bovine deoxyribonuclease 1-treated DNA and dNTP as the DNA template-primer and nucleotide substrate at 10 uM after 60 mins
# [10] = species on record: Homo sapiens; experiment: Inhibition of histidine-tagged human DNA polymerase gamma using bovine deoxyribonuclease 1-treated DNA and dNTP as the DNA template-primer and nucleotide substrate at 10 uM after 60 mins
# [11] = molecular target: T2, DNA polymerase kappa (Homo sapiens); experiment: Inhibition of C-terminal His6-tagged human DNA polymerase kappa (amino acids 1 to 560) using bovine deoxyribonuclease 1-treated DNA and dNTP as the DNA template-primer and nucleotide substrate at 10 uM after 60 mins
# [12] = molecular target: T1, DNA polymerase lambda (Homo sapiens); experiment: Inhibition of recombinant His-tagged human DNA polymerase lambda using bovine deoxyribonuclease 1-treated DNA and dNTP as the DNA template-primer and nucleotide substrate at 10 uM after 60 mins
# [13] = system: HCT-116; experiment: Cytotoxicity against human HCT116 cells at 100 uM by WST-1 assay; assay type: functional, cell-based
# Outline: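 HCT116 colon carcinoma cells (ATCC) grown in McCoy's 5A with 10% FBS, penicillin and streptomycin, 37 °C, 5% CO2. Plated at 1 × 10⁴ cells/well together with compound, which was diluted from a 10 mM DMSO stock into medium (final 0.5% DMSO). Incubated 24 h. Viability read by WST-1, expressed relative to untreated cells.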
# [14] = system: RAW264.7; experiment: Antiinflammatory activity in mouse RAW264.7 cells assessed as inhibition of LPS-induced TNFalpha secretion at 5 uM treated 30 mins before LPS challenge measured after 24 hrs by ELISA; assay type: functional, cell-based
# Outline: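 RAW264.7 cells in MEM with 4.5 g/L glucose, 10% FCS, 5 mM L-glutamine, at 37 °C in 5% CO2. Seeded at 5 × 10⁴ cells/well and grown 24 h. Compound (final 1 and 5 µM) given 30 min before 100 ng/mL LPS. After 24 h, TNF-α in the medium measured by ELISA, relative to the no-compound value (100%). Mean ± SE, n = 4.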
SMILES,Activity [1],Activity [2],CC50 [3],Activity [4],inhibition [5],inhibition [6],inhibition [7],inhibition [8],inhibition [9],inhibition [10],inhibition [11],inhibition [12],Activity [13],Activity [14]
CCCCCCCCCCCCCCCCCC(=O)Oc1cccc2c1C(=O)C=CC2=O,inactive,Non-toxic,> 10 µM,Active,Active,Active,Active,Active,Active,Active,Active,Active,–,–
CCC(=O)Oc1cccc2c1C(=O)C=CC2=O,inactive,Non-toxic,> 10 µM,Active,Active,Active,Active,Active,Active,Active,Active,Active,–,–
CC/C=C\C/C=C\C/C=C\C/C=C\C/C=C\C/C=C\CCC(=O)Oc1cccc2c1C(=O)C=CC2=O,inactive,Non-toxic,> 10 µM,Active,Active,Active,Active,Active,Active,Active,Active,Active,–,–
O=C1C=CC(=O)c2c(O)cccc21 [JUGLONE],–,Non-toxic,–,Active,Active,Active,Active,Active,Active,Active,Active,Active,Active,Active
CCCCC/C=C\C/C=C\CCCCCCCC(=O)Oc1cccc2c1C(=O)C=CC2=O,inactive,Non-toxic,> 10 µM,Active,Active,Active,Active,Active,Active,Active,Active,Active,–,–
CC(=O)Oc1cccc2c1C(=O)C=CC2=O,inactive,Non-toxic,> 10 µM,Active,Active,Active,Active,Active,Active,Active,Active,Active,–,–
CC/C=C\C/C=C\C/C=C\CCCCCCCC(=O)Oc1cccc2c1C(=O)C=CC2=O,inactive,Non-toxic,> 10 µM,Active,Active,Active,Active,Active,Active,Active,Active,Active,–,–
CCCCCC(=O)Oc1cccc2c1C(=O)C=CC2=O,inactive,Non-toxic,> 10 µM,Active,Active,Active,Active,Active,Active,Active,Active,Active,–,–

# From ChEMBL document CHEMBL1914406, “Inhibitory effect of novel 5-O-acyl juglones on mammalian DNA polymerase activity, cancer cell growth and inflammatory response” (Bioorg Med Chem, 2011)
